System: MS2 coat protein
Experiment: apparent Kd, MS2 coat protein; higher = weaker binding; RNA-MaP array; FMN 200 µM where present
Summary of the method: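 Each design was made on Illumina sequencing-chip clusters by stalled E. coli RNA polymerase and titrated with SNAP-549-labelled MS2 coat protein from 0.7 or 1.5 nM, doubling to 3 µM, in the absence and then the presence of constant ligand. The buffer was 100 mM Tris-HCl pH 7.5, 80 mM KCl, 4 mM MgCl2, BSA, DTT, yeast tRNA and Tween-20. The apparent Kd is the median of filtered per-cluster fits of binding curves, with green signal normalised to red-channel RNA signal and control-cluster median Fmax.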

[1] = designed as: OFF switch for flavin mononucleotide, no ligand
[2] = ligand present: flavin mononucleotide, designed as: OFF switch for flavin mononucleotide
[3] = designed as: ON switch for flavin mononucleotide, no ligand
[4] = ligand present: flavin mononucleotide, designed as: ON switch for flavin mononucleotide

| Sequence | apparent Kd [1] [nM] | apparent Kd [2] [nM] | apparent Kd [3] [nM] | apparent Kd [4] [nM] |
| --- | --- | --- | --- | --- |
| CAGAAGUCAGGAUAUGCAUGGCGGGACUUGCGUCGUGGCGUGCAGAAGGGACAUGAGGAUCACCCAUGUAAAGA | 52.5 | 62.4 |  |  |
| AGGUCAACCACAGGAUAUGGCUAGCAUAGCUAGCCAGAAGGGUGGUCGUUGCCAUGUACAUACAUGAGGAUCACCCAUGUAUCC |  |  | 179 | 54.7 |
| UUGAUGUCAUCAGGAUAUAGUAUUUAAGACAUAUAUUUUUUCAAACAUGAGGAUCACCCAUGUCGCUAGAAGGGAUUAUAGAUU | 41 | 35.6 |  |  |
| GGUUGACAAAGUCAACCAAUUCGAACAUGAGGAUCACCCAUGUAGGAUAUGCUACUCAAAGAGUAGCAGAAGGACAUGUGCCUU | 34.3 | 188 |  |  |
| GGUUGGUAUUACAACGGCCUGAGGGAGGAUAUACAAGGCCGGCGUCGCACAUGAGGAUCACCCAUGUAGAAGGCCCAAGGCCUG | 6.97 | 12 |  |  |
| UCUGCCGCCGUGAGGAUAUGCCCGCAAAAACGCGGGCAGAAGGCACAUGAGGAUCACCCAUGUCCCGCGGUUUU | 13.9 | 33.6 |  |  |
| CCCGGUCGAGCAGGAUAUAGACCGCGUGCAUUUCCCUCAGAUUGAGACAUGAGGAUCACCCAUGUCUAGAAGGGUUCACCGAAA | 5.83 | 6.93 |  |  |
| AUCUCAGGACGAGGAUAUCAAUACAUGAGGAUCACCCAUGUAUGACUACUGUGAUCCUUUAAGGCUGAGAAGGCGUCCCAAAUG | 20.2 | 60.8 |  |  |
| UGCAUGUAAGGAUAUGCAACCUGCGCUCAUUAGCAGGUCAAGCAGAAGGUACAUGAGGAUCACCCAUGUGUCCG | 31.2 | 156 |  |  |
| UUAAAUCAUGUAGGAUAUGCAUGGCGAAGCUACGCAGAAGGACAUGAGGAUCACCCAUGUGCUAGCUACCGGAGACGGUGGCAA | 57.7 | 195 |  |  |
| GUGGUCAGACAUGAGGAUCACCCAUGUGGAAUAAAUAAGGAAUAGGAUAUCGAAUAUAGGAUAUACGAGAAGGGUUGGUUGGUG |  |  | 121 | 131 |
| UAUAUAAUAAGAGCUGGACUUCAAACAUGAGGAUCACCCAUGUAGGAUAUCAGCACGAUAAGUGCUGAGAAGGACAACCAGCUC | 16.5 | 16.8 |  |  |
| UGCCGUGUACAGAAGGGCGACAUGAGGAUCACCCAUGUCUCCUUGUUGGUCGUAGGAUAUGUACCGUGGCUCUCACCUGUGGGA | 5.57 | 6.95 |  |  |
| GGACAGUCAGGAUAUACAUGAGGAUCACCCAUGUUGAGAUGUGAAAGGGCGGGAGUAGGUAGAAGGGACGAGAG | 31.3 | 27.5 |  |  |
| AAUAGGCGAGGAUAUACAUGAGGAUCACCCAUGUAAGUAAGCCUGGCUGAAACUGAAUGUAGAAGGCGCAAUAA | 17.6 | 58.5 |  |  |
| AGUAACAUACUCAACAUGAGGAUCACCCAUGUACUCUCUUGUAAGGAUAUACAUUCGUAUUGAUAGUAGAAGGUACCAAUUAAG |  |  | 53.5 | 57.4 |
| UUGAUUAUACAAGGAUAUCUAUUGUAAUUUCGUCUUACAUGAGGAUCACCCAUGUUAAUAUUUUUAGAGAAGGUGUAUUUUCAG |  |  | 39.9 | 25.9 |
| ACACUCUAUGCAGGAUAUCGAGCCUGGGCCUUGUUUUUUGUAAACAUGAGGAUCACCCAUGUCUUCGAGAAGGGCAUAACACCG | 372 | 136 |  |  |
| UGACGGAGCUGAGGAUAUAUACAUGAGGAUCACCCAUGUAAGCUCCAGGAAACUGGAGCAAAUGUAUAGAAGGCAGCUCCGUCA | 30.3 | 48 |  |  |
| CUCGCAGUAAUAGGAUAUCCACAUCCGUGGCCUGUGUGUGACUUAACAUGAGGAUCACCCAUGUUGGAGAAGGAUUACUCAAUA | 728 | 178 |  |  |
| GGUUAGAAAGGAUAUACAUGUCGUGAGACAUCUUGCACCUAACAUGAGGAUCACCCAUGUAGAAGGUUCAAGCC | 17.4 | 30.5 |  |  |
| UCCUCACAUGAGGAUCACCCAUGUUAGGAUAUCUCGGUGCCCUGCAGGCAGUGGCACCAGAGAAGGAACGUGCA | 21.2 | 22.1 |  |  |
| CACGUACAUGAGGAUCACCCAUGUUAGGAUAUGCCGGGUUAGAGCCAACUAAAAACCCGUAGAAGGGACGAAAC | 23.1 | 25.3 |  |  |

— the EternaBench riboswitch data
